Reference: article PMC10606955 (Chemico-biological interactions, 2023)
“And” between values parts separate entries of the source, which are not always exact repeats. Identical values can stand only once. “Also recorded” adds a separate entry of the source.

Columns and labels:
[1] = target: T1, carboxylesterase 1 (CES1) (Homo sapiens, UniProt P23141); assay: Reversible inhibition kinetics of CES1; assay type: biochemical; details: for α (reversible inhibition type): 1 = noncompetitive, infinity = competitive, between = mixed-type; for α (reversible inhibition type) / Vmax: mean ± S.D.; for Vmax: OC formation, fit parameter, triplicate experiments; for type of reversible inhibition of CES1: from modified Michaelis-Menten model
T1 sequence (P23141 18-567): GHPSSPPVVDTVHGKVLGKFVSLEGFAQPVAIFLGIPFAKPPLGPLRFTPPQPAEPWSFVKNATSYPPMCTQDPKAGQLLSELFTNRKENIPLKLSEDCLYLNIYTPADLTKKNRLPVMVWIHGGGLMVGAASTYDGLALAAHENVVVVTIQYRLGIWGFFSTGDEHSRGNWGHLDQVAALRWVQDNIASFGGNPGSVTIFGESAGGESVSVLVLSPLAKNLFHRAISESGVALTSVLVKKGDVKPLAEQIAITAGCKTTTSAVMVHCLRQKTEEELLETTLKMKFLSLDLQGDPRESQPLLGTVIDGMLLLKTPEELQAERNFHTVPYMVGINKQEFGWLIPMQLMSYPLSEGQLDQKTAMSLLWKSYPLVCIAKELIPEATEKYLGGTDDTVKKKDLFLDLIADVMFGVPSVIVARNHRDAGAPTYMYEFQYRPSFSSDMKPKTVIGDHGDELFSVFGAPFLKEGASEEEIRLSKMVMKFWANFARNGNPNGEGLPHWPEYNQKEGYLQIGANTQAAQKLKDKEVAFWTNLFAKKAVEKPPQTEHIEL

[2] = target: T1, carboxylesterase 1 (CES1); assay: Concentration response curves for inhibition of CES1; assay type: biochemical; details: 200 μM OST, CES1 S9; for IC50: read-out: IC50 (kratom alkaloids), alkaloid 0–128 μM, 1% DMSO
In short: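 CES1 S9 (supernatant, 9000g, from sonicated Flp-In-293 cells expressing wild-type CES1) at 20 μg/mL in 50 mM phosphate buffer. Test compound at 0–128 μM, or extracts at 0–128 μg/mL, in 1% DMSO with 200 μM oseltamivir, 15 min at 37°C. Stopped with 4 volumes acetonitrile containing ritalinic acid internal standard. Oseltamivir carboxylate measured by LC-MS/MS and expressed relative to DMSO control; IC50 fitted by modified Hill equation.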

[3] = target: T1, carboxylesterase 1 (CES1); assay: Time-dependent inhibition of CES1; assay type: biochemical; details: for Ratio of Preincubation to No Preincubation (IC50, alkaloids): 30 min preincubation; for IC50: mean ± S.E., 200 μM OST
[4] = human, 2g dose of kratom; cited from earlier work
[5] = Preincubation 30 min with CES1 S9

Row | Compound | α (reversible inhibition type) [1] | Vmax [1] | type of reversible inhibition of CES1 [1] | concentration dependence of CES1 inhibition [2] | IC50 [2] | Ratio of Preincubation to No Preincubation (IC50, alkaloids) [3] | IC50 ([3]; No preincubation) | IC50 [3, 5] | Cmax [4] | type of reversible inhibition of CES1 ([1]; listed as Speciociliatine)
1 | C=C[C@H]1CN2CCc3c([nH]c4cccc(OC)c34)[C@@H]2C[C@@H]1/C(=C\OC)C(=O)OC [paynantheine] | 8.439 ± 6.336 | 232.2 ± 18.38 nmol/min/mg protein | mixed-type reversible inhibitors; also recorded: mixed competitive-noncompetitive inhibition; also recorded: mixed competitive-noncompetitive inhibitors | concentration-dependent reversible inhibition | 32.9 µM and < 50 µM | 1.38 | 32.9 ± 7.2 µM | 45.6 ± 14.1 µM |  | 
2 | corynantheidine | 8.767 ± 2.734 |  | mixed-type reversible inhibitors; also recorded: mixed competitive-noncompetitive inhibition; also recorded: mixed competitive-noncompetitive inhibitors | concentration-dependent reversible inhibition |  | 0.993 |  |  |  | 
3 | mitragynine | ∞ | 224.2 ± 24.37 nmol/min/mg protein | purely competitive inhibitor; also recorded: pure competitive inhibition | concentration-dependent reversible inhibition | 38.9 µM and < 50 µM | 0.868 | 38.9 ± 16.3 µM | 33.8 ± 5.47 µM |  | 
4 | CC[C@H]1CN2CCc3c([nH]c4cccc(OC)c34)[C@@H]2C[C@@H]1/C(=C\OC)C(=O)OC [speciogynine] |  |  |  | concentration-dependent reversible inhibition | 54.3 µM | 1.22 |  | 66.2 ± 29 µM |  | 
5 | CC[C@@H]1CN2CCc3c([nH]c4cccc(OC)c34)[C@H]2C[C@@H]1/C(=C\OC)C(=O)OC [speciociliatine] | 2.817 ± 1.666 | 210.5 ± 41.43 nmol/min/mg protein | mixed competitive-noncompetitive inhibitors | concentration-dependent reversible inhibition |  | 1.18 | 18.1 ± 4 µM | 21.4 ± 2.48 µM | 308 nM | mixed-type reversible inhibitors; also recorded: mixed competitive-noncompetitive inhibition
